Laboratory results: ChEMBL document CHEMBL1145928, “Guanidino N-substituted and N,N-disubstituted derivatives of the kappa-opioid antagonist GNTI” (J Med Chem, 2003)

What was measured:
Mu-type opioid receptor [1] = molecular target: T1, Mu-type opioid receptor (Homo sapiens, UniProt P35372); experiment: Antagonistic activity against cloned human Opioid receptor mu 1 using DAMGO as ligand in [35S]GTP-gamma-S, assay; assay type: functional
[2] = molecular target: T2, Opioid receptors; delta & kappa (Homo sapiens) (UniProt P41145+P41143); experiment: Ratio of (Ki) delta-opioid receptor to that of (Ki) kappa-opioid receptor; assay type: protein assay
T2 sequence (P41143 whole entry, looked up): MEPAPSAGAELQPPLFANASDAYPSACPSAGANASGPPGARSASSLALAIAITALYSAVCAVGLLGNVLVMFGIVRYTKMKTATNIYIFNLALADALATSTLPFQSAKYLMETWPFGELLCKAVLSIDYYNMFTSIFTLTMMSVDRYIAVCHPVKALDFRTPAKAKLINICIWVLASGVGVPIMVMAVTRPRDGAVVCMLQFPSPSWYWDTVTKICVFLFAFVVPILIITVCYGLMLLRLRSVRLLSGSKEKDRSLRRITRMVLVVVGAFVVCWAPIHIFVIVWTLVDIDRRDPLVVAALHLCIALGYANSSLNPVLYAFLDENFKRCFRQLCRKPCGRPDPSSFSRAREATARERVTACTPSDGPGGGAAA
T2 sequence (P41145 whole entry, looked up): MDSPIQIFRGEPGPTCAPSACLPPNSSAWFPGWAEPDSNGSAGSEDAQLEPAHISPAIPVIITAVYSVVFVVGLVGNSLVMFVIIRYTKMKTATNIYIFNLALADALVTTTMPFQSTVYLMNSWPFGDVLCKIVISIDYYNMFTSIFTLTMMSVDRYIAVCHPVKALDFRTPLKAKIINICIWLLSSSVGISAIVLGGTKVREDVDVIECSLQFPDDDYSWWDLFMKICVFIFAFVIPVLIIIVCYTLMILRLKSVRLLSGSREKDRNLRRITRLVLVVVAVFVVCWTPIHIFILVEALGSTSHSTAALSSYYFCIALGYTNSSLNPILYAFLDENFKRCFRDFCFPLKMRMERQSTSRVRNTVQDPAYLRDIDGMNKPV
In short: (§1)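 Ki ratios μ/κ and δ/κ from competition binding in CHO cells with cloned human receptors, displacing [3H]DAMGO, [3H]Cl-DPDPE or [3H]U69,593. Data are averages of two experiments, each run in triplicate.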

[3] = molecular target: T2, Opioid receptors; delta & kappa (Homo sapiens); experiment: Ratio of (Ke) delta-opioid receptor to that of (Ke) kappa-opioid receptor; assay type: protein assay
In short: (§2)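 Selectivity ratios taken from [35S]GTPγS antagonist values in CHO membranes expressing cloned human receptors (μ with DAMGO, δ with Cl-DPDPE, κ with U69,593), as μ/κ and δ/κ. Values are means of five or six experiments.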

[4] = molecular target: T3, Opioid receptors; mu & kappa (Homo sapiens) (UniProt P41145+P35372); experiment: Ratio of (Ke) mu-opioid receptor to that of (Ke) kappa-opioid receptor; assay type: protein assay; in short: as §2
T3 sequence (P35372 whole entry, looked up): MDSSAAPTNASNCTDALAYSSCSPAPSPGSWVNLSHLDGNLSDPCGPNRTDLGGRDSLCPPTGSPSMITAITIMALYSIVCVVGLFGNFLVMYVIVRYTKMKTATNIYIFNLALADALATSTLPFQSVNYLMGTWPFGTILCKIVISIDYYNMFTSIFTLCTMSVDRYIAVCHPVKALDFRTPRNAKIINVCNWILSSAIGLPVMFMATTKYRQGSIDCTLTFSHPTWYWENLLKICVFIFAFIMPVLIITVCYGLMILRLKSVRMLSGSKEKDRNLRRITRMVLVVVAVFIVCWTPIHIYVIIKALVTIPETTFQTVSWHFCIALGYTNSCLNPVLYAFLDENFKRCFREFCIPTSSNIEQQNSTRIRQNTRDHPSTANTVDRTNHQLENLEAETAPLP
T3 sequence (P41145 whole entry, looked up): as the sequence (P41145 whole entry, looked up) above

[5] = molecular target: T4, Kappa-type opioid receptor (Homo sapiens, UniProt P41145); experiment: Binding affinity against cloned human Opioid receptor kappa 1 transfected into chinese hamster ovary cells using [3H]U-69593 as radioligand; assay type: cell-based
T4 sequence (P41145 whole entry): as the sequence (P41145 whole entry, looked up) above
In short: (§3)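 Competition binding in CHO cells transfected with cloned human opioid receptors, using [3H]DAMGO (μ), [3H]Cl-DPDPE (δ) and [3H]U69,593 (κ) as displaced radioligands. Hill slopes were examined. Data are averages of two experiments, each run in triplicate.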

[6] = molecular target: T5, Delta-type opioid receptor (Homo sapiens, UniProt P41143); experiment: Antagonistic activity against cloned human Opioid receptor delta 1 using DPDPE as ligand in [35S]GTP-gamma-S, assay; assay type: functional
T5 sequence (P41143 whole entry): as the sequence (P41143 whole entry, looked up) above

[7] = molecular target: T3, Opioid receptors; mu & kappa (Homo sapiens); experiment: Ratio of (Ki) mu-opioid receptor to that of (Ki) kappa-opioid receptor; assay type: protein assay; in short: as §1
Mu-type opioid receptor [8] = molecular target: T1, Mu-type opioid receptor; experiment: Binding affinity against cloned human Opioid receptor mu 1 transfected into chinese hamster ovary cells using [3H]DAMGO as radioligand; assay type: cell-based; in short: as §3
[9] = molecular target: T4, Kappa-type opioid receptor; experiment: Antagonistic activity against cloned human Opioid receptor kappa 1 using U69,593 as ligand in [35S]GTP-gamma-S, assay; assay type: functional
[10] = molecular target: T5, Delta-type opioid receptor; experiment: Binding affinity against cloned human Opioid receptor delta 1 transfected into chinese hamster ovary cells using [3H]Cl-DPDPE as radioligand; assay type: cell-based; in short: as §3

T1 sequence (P35372 whole entry): as the sequence (P35372 whole entry, looked up) above

N/C(=N\CCc1ccc2[nH]c3c(c2c1)C[C@@]1(O)[C@H]2Cc4ccc(O)c5c4[C@@]1(CCN2CC1CC1)[C@H]3O5)NCc1ccccc1
Ke (Mu-type opioid receptor [1]): 2.94 nM | Ratio [2]: 5 | Ratio [3]: 10 | Ratio [4]: 23 | Ki [5]: 1.42 nM | Ke [6]: 1.36 nM | Ratio [7]: 2 | Ki (Mu-type opioid receptor [8]): 3.54 nM | Ke [9]: 0.13 nM | Ki [10]: 7.24 nM

N/C(=N/Cc1cccc(O)c1)Nc1ccc2[nH]c3c(c2c1)C[C@@]1(O)[C@H]2Cc4ccc(O)c5c4[C@@]1(CCN2CC1CC1)[C@H]3O5
Ke (Mu-type opioid receptor [1]): 4.28 nM | Ratio [2]: 6 | Ratio [3]: 33 | Ratio [4]: 33 | Ki [5]: 2.74 nM | Ke [6]: 4.35 nM | Ratio [7]: 5 | Ki (Mu-type opioid receptor [8]): 14.2 nM | Ke [9]: 0.13 nM | Ki [10]: 17.6 nM

CCC/N=C(\NCCC)Nc1ccc2[nH]c3c(c2c1)C[C@@]1(O)[C@H]2Cc4ccc(O)c5c4[C@@]1(CCN2CC1CC1)[C@H]3O5
Ke (Mu-type opioid receptor [1]): 4.59 nM | Ratio [2]: 3 | Ratio [3]: 9 | Ratio [4]: 18 | Ki [5]: 2.72 nM | Ke [6]: 2.43 nM | Ratio [7]: 4 | Ki (Mu-type opioid receptor [8]): 9.83 nM | Ke [9]: 0.26 nM | Ki [10]: 8.52 nM

Oc1ccc2c3c1O[C@H]1c4[nH]c5ccc(N/C(=N/CC6CC6)NCc6ccccc6)cc5c4C[C@@]4(O)[C@@H](C2)N(CC2CC2)CC[C@]314
Ke (Mu-type opioid receptor [1]): 2.75 nM | Ratio [2]: 5 | Ratio [3]: 19 | Ratio [4]: 16 | Ki [5]: 3.91 nM | Ke [6]: 3.28 nM | Ratio [7]: 4.5 | Ki (Mu-type opioid receptor [8]): 17.7 nM | Ke [9]: 0.17 nM | Ki [10]: 18.1 nM

N/C(=N\CCc1ccc2[nH]c3c(c2c1)C[C@@]1(O)[C@H]2Cc4ccc(O)c5c4[C@@]1(CCN2CC1CC1)[C@H]3O5)NCc1ccc(N)cc1
Ke (Mu-type opioid receptor [1]): 1.57 nM | Ratio [2]: 5 | Ratio [3]: 4 | Ratio [4]: 6 | Ki [5]: 0.95 nM | Ke [6]: 0.95 nM | Ratio [7]: 8 | Ki (Mu-type opioid receptor [8]): 7.78 nM | Ke [9]: 0.25 nM | Ki [10]: 5.05 nM

N/C(=N\CCc1ccc2[nH]c3c(c2c1)C[C@@]1(O)[C@H]2Cc4ccc(O)c5c4[C@@]1(CCN2CC1CC1)[C@H]3O5)NCc1ccc([N+](=O)[O-])cc1
Ke (Mu-type opioid receptor [1]): 2.2 nM | Ratio [2]: 5 | Ratio [3]: 8 | Ratio [4]: 13 | Ki [5]: 2.14 nM | Ke [6]: 1.34 nM | Ratio [7]: 4 | Ki (Mu-type opioid receptor [8]): 9.21 nM | Ke [9]: 0.17 nM | Ki [10]: 11.7 nM

N=C(N)NCc1ccc2[nH]c3c(c2c1)C[C@@]1(O)[C@H]2Cc4ccc(O)c5c4[C@@]1(CCN2CC1CC1)[C@H]3O5
Ke (Mu-type opioid receptor [1]): 3.23 nM | Ratio [2]: 389 | Ratio [3]: 389 | Ratio [4]: 81 | Ki [5]: 0.18 nM | Ke [6]: 15.5 nM | Ratio [7]: 205 | Ki (Mu-type opioid receptor [8]): 36.9 nM | Ke [9]: 0.04 nM | Ki [10]: 70 nM

N/C(=N/Cc1ccc(N)cc1)Nc1ccc2[nH]c3c(c2c1)C[C@@]1(O)[C@H]2Cc4ccc(O)c5c4[C@@]1(CCN2CC1CC1)[C@H]3O5
Ke (Mu-type opioid receptor [1]): 1.22 nM | Ratio [2]: 68 | Ratio [3]: 120 | Ratio [4]: 14 | Ki [5]: 0.63 nM | Ke [6]: 10.8 nM | Ratio [7]: 13 | Ki (Mu-type opioid receptor [8]): 7.89 nM | Ke [9]: 0.09 nM | Ki [10]: 23.9 nM

CCCC/N=C(\NCCCC)NCCc1ccc2[nH]c3c(c2c1)C[C@@]1(O)[C@H]2Cc4ccc(O)c5c4[C@@]1(CCN2CC1CC1)[C@H]3O5
Ke (Mu-type opioid receptor [1]): 4.62 nM | Ratio [2]: 1.5 | Ratio [3]: 3 | Ratio [4]: 12 | Ki [5]: 4.8 nM | Ke [6]: 1.05 nM | Ratio [7]: 1.5 | Ki (Mu-type opioid receptor [8]): 7.89 nM | Ke [9]: 0.39 nM | Ki [10]: 6.73 nM

N/C(=N/Cc1ccccc1)Nc1ccc2[nH]c3c(c2c1)C[C@@]1(O)[C@H]2Cc4ccc(O)c5c4[C@@]1(CCN2CC1CC1)[C@H]3O5
Ke (Mu-type opioid receptor [1]): 1.41 nM | Ratio [2]: 31 | Ratio [3]: 68 | Ratio [4]: 24 | Ki [5]: 0.86 nM | Ke [6]: 4.09 nM | Ratio [7]: 12 | Ki (Mu-type opioid receptor [8]): 10.5 nM | Ke [9]: 0.06 nM | Ki [10]: 26.8 nM

N/C(=N/Cc1ccc(Cl)cc1)Nc1ccc2[nH]c3c(c2c1)C[C@@]1(O)[C@H]2Cc4ccc(O)c5c4[C@@]1(CCN2CC1CC1)[C@H]3O5
Ke (Mu-type opioid receptor [1]): 5.24 nM | Ratio [2]: 129 | Ratio [3]: 55 | Ratio [4]: 37 | Ki [5]: 0.66 nM | Ke [6]: 7.67 nM | Ratio [7]: 45 | Ki (Mu-type opioid receptor [8]): 29.8 nM | Ke [9]: 0.14 nM | Ki [10]: 85 nM

N/C(=N\CCc1ccc2[nH]c3c(c2c1)C[C@@]1(O)[C@H]2Cc4ccc(O)c5c4[C@@]1(CCN2CC1CC1)[C@H]3O5)NCc1ccc(Cl)cc1
Ke (Mu-type opioid receptor [1]): 2.61 nM | Ratio [2]: 8 | Ratio [3]: 6 | Ratio [4]: 11 | Ki [5]: 2.41 nM | Ke [6]: 1.48 nM | Ratio [7]: 3 | Ki (Mu-type opioid receptor [8]): 7.74 nM | Ke [9]: 0.23 nM | Ki [10]: 19.2 nM

N/C(=N/Cc1ccc(O)cc1)Nc1ccc2[nH]c3c(c2c1)C[C@@]1(O)[C@H]2Cc4ccc(O)c5c4[C@@]1(CCN2CC1CC1)[C@H]3O5
Ke (Mu-type opioid receptor [1]): 12.7 nM | Ratio [2]: 13 | Ratio [3]: 183 | Ratio [4]: 127 | Ki [5]: 3.26 nM | Ke [6]: 18.3 nM | Ratio [7]: 4.5 | Ki (Mu-type opioid receptor [8]): 14.7 nM | Ke [9]: 0.1 nM | Ki [10]: 41.9 nM

N=C(N)NCCc1ccc2[nH]c3c(c2c1)C[C@@]1(O)[C@H]2Cc4ccc(O)c5c4[C@@]1(CCN2CC1CC1)[C@H]3O5
Ke (Mu-type opioid receptor [1]): 1.25 nM | Ratio [2]: 10 | Ratio [3]: 2 | Ratio [4]: 3 | Ki [5]: 0.49 nM | Ke [6]: 0.88 nM | Ratio [7]: 12 | Ki (Mu-type opioid receptor [8]): 5.69 nM | Ke [9]: 0.4 nM | Ki [10]: 4.93 nM

CCCC/N=C(\NCCCC)Nc1ccc2[nH]c3c(c2c1)C[C@@]1(O)[C@H]2Cc4ccc(O)c5c4[C@@]1(CCN2CC1CC1)[C@H]3O5
Ke (Mu-type opioid receptor [1]): 5.66 nM | Ratio [2]: 2 | Ratio [3]: 12 | Ratio [4]: 13 | Ki [5]: 6.96 nM | Ke [6]: 5.24 nM | Ratio [7]: 3 | Ki (Mu-type opioid receptor [8]): 18.3 nM | Ke [9]: 0.44 nM | Ki [10]: 15 nM

CCCN/C(=N\CC1CC1)Nc1ccc2[nH]c3c(c2c1)C[C@@]1(O)[C@H]2Cc4ccc(O)c5c4[C@@]1(CCN2CC1CC1)[C@H]3O5
Ke (Mu-type opioid receptor [1]): 3.26 nM | Ratio [2]: 6.5 | Ratio [3]: 79 | Ratio [4]: 41 | Ki [5]: 2.38 nM | Ke [6]: 6.31 nM | Ratio [7]: 9 | Ki (Mu-type opioid receptor [8]): 22.4 nM | Ke [9]: 0.08 nM | Ki [10]: 15.5 nM

N/C(=N/Cc1ccc([N+](=O)[O-])cc1)Nc1ccc2[nH]c3c(c2c1)C[C@@]1(O)[C@H]2Cc4ccc(O)c5c4[C@@]1(CCN2CC1CC1)[C@H]3O5
Ke (Mu-type opioid receptor [1]): 3.71 nM | Ratio [2]: 60 | Ratio [3]: 93 | Ratio [4]: 21 | Ki [5]: 1.61 nM | Ke [6]: 16.7 nM | Ratio [7]: 16 | Ki (Mu-type opioid receptor [8]): 26.3 nM | Ke [9]: 0.18 nM | Ki [10]: 95.8 nM
